Source: the array DNA melting data of Ke et al. (doi:10.1101/2024.01.08.574731)

Tests used:
[1] = folding enthalpy; higher = less favourable; fluorescence melt of hairpins on a sequencing array, two-state fit; settings: sodium 0.088 M
Summary of the method: (§1)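 Cy3 fluorescence of library hairpins on a sequenced MiSeq flow cell, with annealed Cy3 and quencher oligos, was imaged in 50 mM Na-HEPES pH 8.0, 25 mM NaCl in 2.5 °C steps up to 60 °C. Signals were normalised to pre-quench Cy3 and to control variants. Melting temperature and folding enthalpy came from bootstrapped two-state fits, inverse-variance combined over four replicates. Fitted temperatures were raised by 9.35 °C to match UV melts.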

[2] = melting temperature; fluorescence melt of hairpins on a sequencing array, two-state fit, raised by 9.35 °C to match UV melts; settings: sodium 0.088 M
Summary of the method: as §1

Row | Sequence | folding enthalpy [1] | Tm [2]
1 | GATCACGCCCGTGATC ((((((....)))))) | -39.8 kcal/mol | 60.6 °C
2 | GGAGGGTCGAAAGACTCC (((..(((....)))))) | -14.3 kcal/mol | 39.5 °C
3 | GGCGTAGGAAACTACACC ((.((((....)))).)) | -29.1 kcal/mol | 44.4 °C
4 | GTGGAGGGAAACCTTCGC (.(.(((....))).).) | -26.7 kcal/mol | 34.1 °C
5 | GGACATGGAAACATGCCC ((.((((....)))).)) | -23.4 kcal/mol | 47.4 °C
6 | GGGGAACGAAAGTTACCC (((.(((....))).))) | -47.9 kcal/mol | 60.6 °C
7 | GATACCGAAAGGTAGATC ((((((....)))..))) | -18.3 kcal/mol | 44.6 °C
8 | GTGTTCCGAAAGGACAC (((.(((....)))))) | -32.8 kcal/mol | 53.8 °C
9 | GCTCCGGGAAACTGGGGC ((.((.(....).)).)) | -33.9 kcal/mol | 48.1 °C
10 | GACAGTGGAAACGTTGTC ((((..(....)..)))) | -20.9 kcal/mol | 36.2 °C
11 | GTTGTGGCGAAAGCCAAC (((..(((....)))))) | -18.3 kcal/mol | 53.7 °C
12 | CATCAGAAATGATG (((((....))))) | -18.6 kcal/mol | 41.7 °C
13 | GATCATATTGATGATC ((((((....)))))) | -31.9 kcal/mol | 47.3 °C
14 | GTCCGCGAAAGCGTTGAC ((((((....)))..))) | -14.4 kcal/mol | 36.8 °C
15 | GGCGTTGGAAACGATGCC (((.(.(....).).))) | -24.9 kcal/mol | 48 °C
16 | GAAAGGAAACTTTC (((((....))))) | -16.9 kcal/mol | 30.4 °C
17 | GGTACTGGAAACGGTATC (.(((.(....).))).) | -13 kcal/mol | 27.7 °C
18 | GATCGGGCCACCGATC ((((((....)))))) | -39.5 kcal/mol | 67.5 °C
19 | GTAGACGCGAAAGCGTAC (((..(((....)))))) | -8.63 kcal/mol | 36.9 °C
20 | GAGGTGCCGAAAGGCCTC (((..(((....)))))) | -10.8 kcal/mol | 37.5 °C
21 | GCGAATTTTCGC ((((....)))) | -29.5 kcal/mol | 53.2 °C
22 | GGTTTACGAAAGTAACC (((.(((....)))))) | -20.6 kcal/mol | 44.2 °C
23 | GTTCAGCGAAAGCTCAAC (((.(((....))).))) | -15.4 kcal/mol | 33.2 °C

Row | Sequence | folding enthalpy [1] | Tm [2]
24 | GATCAAGACTTGATC ((((((...)))))) | -32.4 kcal/mol | 43.4 °C
25 | GGTTGGGGAAACCCAGTC (..((((....))))..) | -8.72 kcal/mol | 30.4 °C
26 | GGCTCAGGAAACTGAGTC (.(((((....))))).) | -40.2 kcal/mol | 52.6 °C
27 | GGTTTCGAAAGAAAACC ((((((....))).))) | -25.7 kcal/mol | 46.4 °C
28 | GCCCATCGAAAGATTGGC (((.(((....))).))) | -27.3 kcal/mol | 47.8 °C
29 | GGATCTGAAAAGATCC ((((((....)))))) | -37 kcal/mol | 58.3 °C
30 | GCATTGCGAAAGCAGTGC (((.(((....))).))) | -48.9 kcal/mol | 59.8 °C
31 | GCTTGGCGAAAGCCGCGC ((..(((....)))..)) | -15.6 kcal/mol | 57.6 °C
32 | GTCGTTTCGAAAGAAGAC (((..(((....)))))) | -14 kcal/mol | 28.9 °C
33 | GCGCACGGAAACACGCGC ((((..(....)..)))) | -32.9 kcal/mol | 51.6 °C
34 | GCTGTGCGAAAGCAGCGC ((..(((....)))..)) | -21 kcal/mol | 57.1 °C
35 | GCGGACGAAAGTCGGCGC ((((((....)))..))) | -26.7 kcal/mol | 68 °C
36 | GGCGGAGCGAAAGCTGCC (((..(((....)))))) | -17 kcal/mol | 52.3 °C
37 | GATGGCGGAAACACCACC (.(((.(....).))).) | -14.8 kcal/mol | 30.2 °C
38 | GCCTGGCGAAAGCCTCGC ((..(((....)))..)) | -9.28 kcal/mol | 45.3 °C
39 | GTTATCGAAAGATAAC ((((((....)))))) | -42.8 kcal/mol | 53.1 °C
40 | GCTTCAGGAAACTAAAGC ((((.((....)).)))) | -26.3 kcal/mol | 28.7 °C
41 | GGAAGGGGAAACCCTTCC (((((((....))))))) | -35.1 kcal/mol | 64.4 °C
42 | GATCATACCATGATC ((((((...)))))) | -40.3 kcal/mol | 48.9 °C
43 | GGGTCTACGAAAGTACCC (((..(((....)))))) | -22.5 kcal/mol | 40.1 °C
44 | GATCTCCTCCGAGATC ((((((....)))))) | -42.5 kcal/mol | 51.4 °C
45 | GCACCCGAAAGGGTCTGC ((((((....)))..))) | -13.3 kcal/mol | 49.1 °C
46 | GATCAAAGATTGATC ((((((...)))))) | -27.5 kcal/mol | 36.1 °C

Row | Sequence | folding enthalpy [1] | Tm [2]
47 | GTGCACTCGAAAGAGCAC (((..(((....)))))) | -27.8 kcal/mol | 45.2 °C
48 | GCGTCCGGACGC ((((....)))) | -40.9 kcal/mol | 60.3 °C
49 | GTCGCTCGAAAGAGAGAC (((.(((....))).))) | -42.9 kcal/mol | 58.4 °C
50 | GCGGACCGCCGC ((((....)))) | -19.1 kcal/mol | 55.8 °C
51 | GATCGGCGACCCGATC ((((((....)))))) | -34.2 kcal/mol | 55.6 °C
52 | GATCCTCTCAGGATC ((((((...)))))) | -36.4 kcal/mol | 55 °C
53 | GCTGGCGAAAGCCCCAGC ((((((....)))..))) | -14.8 kcal/mol | 43.5 °C
54 | GGTCTGCGAAAGCAAACC (((.(((....))).))) | -26.9 kcal/mol | 47.1 °C
55 | GCCTCAGGAAACTGAGAC (.(((((....))))).) | -20.8 kcal/mol | 38.4 °C
56 | GATCCTTTCGAGGATC ((((((....)))))) | -38.7 kcal/mol | 53.8 °C
57 | GATCGGACCGCCGATC ((((((....)))))) | -39.9 kcal/mol | 54.6 °C
58 | GCAACCGAAAGGTAATGC ((((((....)))..))) | -20.1 kcal/mol | 38.6 °C
59 | GTGTTTGGAAACGAACAC (((((.(....).))))) | -35.8 kcal/mol | 49.5 °C
60 | GTGCAACGAAAGTTTCAC (((.(((....))).))) | -21.4 kcal/mol | 41 °C
61 | GCGCGACCGAAAGGTCGC (((..(((....)))))) | -5.08 kcal/mol | 68.5 °C
62 | GAGAGACGAAAGTCGCTC (((.(((....))).))) | -32.3 kcal/mol | 60.5 °C
63 | GGTGGCGGAAACGTCACC ((((.((....)).)))) | -48.2 kcal/mol | 63.3 °C
64 | GCTCATGGAAACATGAAC (.(((((....))))).) | -18.3 kcal/mol | 35.7 °C
65 | GATATCGAAAGATATC ((((((....)))))) | -41 kcal/mol | 53.6 °C
66 | GCACAGGGAAACTTGTGC (((((.(....).))))) | -34.7 kcal/mol | 52.1 °C
67 | GTTATTGGAAACAATAGC (.(((((....))))).) | -18.9 kcal/mol | 33.4 °C
68 | GAATCTGGAAACAGGTTC (((.(((....))).))) | -31.5 kcal/mol | 44 °C
69 | GATCCTAAACAGGATC ((((((....)))))) | -31.5 kcal/mol | 49 °C
